Data on 20 compounds can be found in ChEMBL document CHEMBL1130412, “Antiulcer agents. 6. Analysis of the in vitro biochemical and in vivo gastric antisecretory activity of substituted imidazo[1,2-a]pyridines and related analogues using comparative molecular field analysis and hypothetical active site lattice methodologies” (J Med Chem, 1997).

SMILES strings stand for the structures. The source made the active and inactive calls. The rule behind the calls is not given here.

The target of data set [1] is Potassium-transporting ATPase (Oryctolagus cuniculus). Briefly: Inhibition of H+/K+ ATPase as reduced acid formation in rabbit gastric glands.
The target of data set [2] is Potassium-transporting ATPase (Sus scrofa, UniProt P19156). Kind of data set: (§1) Inhibition of purified H+/K+ ATPase at pH 7.4 as released inorganic phosphate from ATP using hog stomach gastric membrane vesicles. In kind it is tissue-based. A digest of the protocol: (§2)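 Gastric membrane vesicles from hog stomach were prepared by differential and zonal density gradient centrifugation. Activity was read as inorganic phosphate released from ATP at pH 7.4. Protein was measured by the Bradford method against a gammaglobulin standard.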
Chain of Potassium-transporting ATPase (Sus scrofa, UniProt P19156) (P18434 whole entry): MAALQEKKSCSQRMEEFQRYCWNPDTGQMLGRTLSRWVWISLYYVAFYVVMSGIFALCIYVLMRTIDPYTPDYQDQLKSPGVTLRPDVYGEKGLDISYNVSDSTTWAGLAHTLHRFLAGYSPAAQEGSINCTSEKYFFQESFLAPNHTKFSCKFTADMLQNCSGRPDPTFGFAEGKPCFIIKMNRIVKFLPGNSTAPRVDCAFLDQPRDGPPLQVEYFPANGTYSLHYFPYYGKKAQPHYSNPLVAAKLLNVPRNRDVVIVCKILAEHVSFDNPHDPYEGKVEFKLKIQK
Chain of Potassium-transporting ATPase (Sus scrofa, UniProt P19156) (P19156 whole entry): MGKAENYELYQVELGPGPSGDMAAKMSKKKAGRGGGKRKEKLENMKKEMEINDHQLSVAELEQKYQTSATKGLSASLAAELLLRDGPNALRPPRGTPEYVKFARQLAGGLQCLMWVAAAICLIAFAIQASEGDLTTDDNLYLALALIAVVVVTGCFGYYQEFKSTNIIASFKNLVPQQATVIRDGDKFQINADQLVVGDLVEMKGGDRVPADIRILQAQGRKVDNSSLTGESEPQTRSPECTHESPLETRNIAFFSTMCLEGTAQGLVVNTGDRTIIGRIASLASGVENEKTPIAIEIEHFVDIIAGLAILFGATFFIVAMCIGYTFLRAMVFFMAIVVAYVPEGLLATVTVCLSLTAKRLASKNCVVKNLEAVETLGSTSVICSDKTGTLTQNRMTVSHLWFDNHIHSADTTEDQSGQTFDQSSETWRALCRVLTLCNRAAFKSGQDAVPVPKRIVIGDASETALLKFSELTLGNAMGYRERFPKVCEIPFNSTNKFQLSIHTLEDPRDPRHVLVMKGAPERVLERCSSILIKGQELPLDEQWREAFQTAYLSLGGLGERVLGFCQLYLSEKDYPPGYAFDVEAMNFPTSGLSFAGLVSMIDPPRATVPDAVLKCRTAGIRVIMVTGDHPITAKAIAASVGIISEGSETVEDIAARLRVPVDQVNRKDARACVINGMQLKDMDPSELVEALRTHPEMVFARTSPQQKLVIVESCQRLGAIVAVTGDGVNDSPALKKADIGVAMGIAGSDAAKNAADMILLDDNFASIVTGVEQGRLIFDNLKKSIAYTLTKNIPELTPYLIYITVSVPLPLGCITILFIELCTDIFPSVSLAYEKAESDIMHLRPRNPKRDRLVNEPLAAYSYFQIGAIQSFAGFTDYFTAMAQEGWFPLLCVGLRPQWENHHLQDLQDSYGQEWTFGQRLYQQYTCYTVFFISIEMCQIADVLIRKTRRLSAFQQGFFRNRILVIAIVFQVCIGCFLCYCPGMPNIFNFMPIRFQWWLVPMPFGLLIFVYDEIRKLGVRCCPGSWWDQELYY

In data set [3] the test system is Canis familiaris. Briefly: Intravenous effective dose for gastric antisecretory activity against histamine-stimulated gastric acid secretion in adult mongrel dogs; Inactive. The format is functional, organism-based. The note with it: Canis lupus familiaris; Stomach. A digest of the protocol: (§3)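 Adult mongrel dogs with surgically prepared Heidenhain pouches received histamine to stimulate acid secretion. Compounds were given intravenously at 0.1-5 mg/kg. Reduction in acid output was measured against the non-drug control value in the same animal. ED50 for 50% inhibition was derived by linear regression, with 95% confidence limits.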

Data set [4] is described as follows: Dissociation constant (pKa). In kind it is physicochemical.
The species named for data set [5] is Canis familiaris. Briefly: Peroral effective dose for gastric antisecretory activity against histamine-stimulated gastric acid secretion in adult mongrel dogs; Inactive. In kind it is functional, organism-based. Particulars: Canis lupus familiaris; Stomach.
Data set [6] addresses T1, Potassium-transporting ATPase (Sus scrofa, UniProt P18434+P19156). Kind of data set: Ability to inhibit purified H+/K+ ATPase at pH 7.4 measured as release of inorganic phosphate from ATP using gastric membrane vesicles prepared from hog stomach; Inactive. In kind it is tissue-based. The essentials: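 Gastric membrane vesicles from hog stomach were prepared by differential and zonal density gradient centrifugation. Activity was read as inorganic phosphate released from ATP at pH 7.4. IC50 was taken as the concentration giving 50% inhibition of K+-stimulated activity, calculated by linear regression and reported ± standard error of the mean. Protein was measured by the Bradford method against a gammaglobulin standard.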

Data set [7] has as its system Potassium-transporting ATPase (Oryctolagus cuniculus). Briefly: Inhibition of H+/K+ ATPase was evaluated by its ability to inhibit acid formation in rabbit gastric glands; Inactive.
The subject of data set [8] is Canis familiaris. Kind of data set: Intravenous effective dose for gastric antisecretory activity against histamine-stimulated gastric acid secretion in adult mongrel dogs. In kind it is functional. Particulars: Canis lupus familiaris, Stomach. The essentials:
as §3

In data set [9] the test system is Canis familiaris. Briefly: Intravenous effective dose for gastric antisecretory activity against histamine-stimulated gastric acid secretion in adult mongrel dogs; Inactive-less than 20% inhibition at 5 mg/Kg (experimental). The note with it: Canis lupus familiaris; Stomach. In kind it is functional, organism-based. The essentials: as §3
Data set [10] concerns the target T1, Potassium-transporting ATPase. The description is as §1. In kind it is tissue-based. A digest of the protocol: as §2

Broadly, the ED50 is the midpoint of the dose-response relation. The pKa is the negative logarithm of the acid dissociation constant. A higher pKa goes with a weaker acid or stronger base.

T1 sequence (P18434 whole entry): as the sequence (P18434 whole entry) above
T1 sequence (P19156 whole entry): as the sequence (P19156 whole entry) above

As to `Cc1ccn2c(CC#N)c(C)nc2c1OCc1ccccc1`, the IC50 in data set [1] (read-out: IC50) was 400 nM; in [2], 13700 nM.
As for `Cc1nc2c(OCc3ccccc3)cccn2c1N`, the results for the IC50 in data set [1] (read-out: IC50) and in [2] were 310 nM and 890 nM, respectively.
Regarding `OCc1c(C(F)(F)F)nc2c(OCc3ccccc3)cccn12`, the ED50 entry in data set [3] and in [5] was “inactive” each time. In addition, the pKa in data set [4] was determined as 2. Besides, the IC50 result in [6] and in [7] was “Not Active” each time.
Regarding `Cc1nc2c3c(ccn2c1CC#N)CCC(c1ccccc1)O3` (stereo unspecified), the IC50 is 64 nM in data set [1] (read-out: IC50) and 92 nM in data set [2]. This compound displayed a 50% effective dose (ED50) in data set [8] of 0.06 mg/kg.
Regarding `Cc1nc2c(CCc3ccccc3)cccn2c1N`, the IC50 stood at 1460 nM in data set [1] (read-out: IC50) and 2100 nM in data set [2].
For the compound `Cc1nc2c(OCc3ccccc3)nccn2c1C`, the pKa in [4] was found to be 4.8. For the same compound, the 50% effect level in [8] (ED50) was put at a dose of 2 mg/kg.
Regarding `Cc1c(C(F)(F)F)nc2c(OCc3ccccc3)cccn12`, in data set [4], the pKa worked out at 2. Further, the ED50 entry in data set [9] was “inactive”.
`Cc1nc2c(OCc3ccccc3)cccn2c1C`: the pKa in [4] was found to be 7. The compound further displayed an ED50 in [8] of 0.1 mg/kg.
Regarding `Cc1nc2c(OCc3ccccc3)nccn2c1N`, the IC50 in [1] (read-out: IC50) turned out to be 8080 nM; in data set [10] it was 178 uM l-1.
Consider `Cc1nc2c(OCc3ccccc3)cccn2c1CO`, for which the pKa in data set [4] is 6.1. Besides, in [5], the ED50 entry is “inactive”. The IC50 in [1] (read-out: IC50) came to 530 nM; in [2], 2200 nM. The compound also registered a 50% effective dose (ED50) in data set [8] of 0.3 mg/kg.
Turning to `Cc1c(CC#N)nc2c(OCc3ccccc3)cccn12`, the pKa in data set [4] amounted to 5.5. In data set [8], this compound yielded an ED50 of 0.8 mg/kg.
In the case of `N#CCc1c(C(F)(F)F)nc2c(OCc3ccccc3)cccn12`, the ED50 result in data set [3] and in [5] was “inactive” throughout. In data set [4], this compound showed a pKa of 2. For the same compound, the IC50 result in data set [6] and in [7] was “Not Active” each time.
Consider `Cc1nc2c(CCc3ccccc3)cccn2c1CC#N`, for which the IC50 in [1] (read-out: IC50) worked out at 130 nM; in data set [2] it was 2000 nM.
For the compound `Cc1nc2c(C/C=C/c3ccccc3)cccn2c1CC#N`, the ED50 result in data set [3] and in [5] was “inactive” each time. For the same compound, the IC50 worked out at 442 uM l-1 in [1] and 206 uM l-1 in data set [10].
With `Cc1nc2c(/C=C\c3ccccc3)cccn2c1C`, the ED50 result in data set [3] and in data set [5] was “inactive” throughout. Moreover, the IC50 in [1] (read-out: IC50) was determined as 17500 nM; in data set [2], 28400 nM.
Compound `Cc1nc2c(CCc3ccccc3)nccn2c1N` came in with a pKa in data set [4] of 5.1. Further, in data set [9], the ED50 result was “inactive”.
Turning to `Cc1nc2c(/C=C/Cc3ccccc3)cccn2c1CC#N`, the IC50 in data set [1] (read-out: IC50) worked out at 3800 nM; in data set [2] it was 14000 nM.
In turn, `Cc1nc2c(CCc3ccccc3)cccn2c1C` returned a pKa in data set [4] of 7.5. In addition, it took a dose of 0.2 mg/kg to reach the 50% effect level in [8] (ED50).
Consider `Cc1nc2c(/C=C/c3ccccc3)cccn2c1C`, for which the results for the IC50 in [1] (read-out: IC50) and in data set [2] were 990 nM and 1680 nM, respectively.
On to `Cc1nc2c(/C=C/Cc3ccccc3)cccn2c1N`, for which the ED50 entry in data set [3] and in [5] was “inactive” throughout. In addition, the values for the IC50 in data set [1] (read-out: IC50) and in data set [2] were 14100 nM and 8600 nM, respectively.
